Source: ChEMBL document CHEMBL1132195, “cycloSal-Pronucleotides of 2',3'-dideoxyadenosine and 2', 3'-dideoxy-2',3'-didehydroadenosine: synthesis and antiviral evaluation of a highly efficient nucleotide delivery system” (J Med Chem, 1999)

Key:
[1] = Selectivity index by CC50 of CEM cells/EC50 of CEM cells against HIV-1; type: functional, CCRF-CEM
[2] = Hydrolysis half life in glycine/HCl buffer at the specified pH of 3.0; type: ADME; details: pH 3
Procedure, shortened: (§1)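 Compound diluted from DMSO stock to 0.71 mM final in 24.8 mM buffer at 37 °C, with AZT as internal standard. Buffers: phosphate (Sörensen) pH 7.3; glycine/HCl pH 3.0 or 1.5. Aliquots stopped by freezing and analysed by RP-HPLC at 260 nm. Rate constant taken from the log degradation slope, half-life calculated from it; mean of duplicates.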

[3] = system: Human immunodeficiency virus 1; assay: In vitro inhibition of HIV-1 replication in human T-lymphocytic cells (CEM).; type: functional, organism-based
Procedure, shortened: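 CEM cells at 4×10^5 cells/mL infected with HIV-1 or HIV-2 (strain ROD, stocks grown in MT-4 cells) at ~100 CCID50 per mL. Infected cells mixed 1:1 with compound dilutions.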

[4] = Hydrolysis half life in glycine/HCl buffer at the specified pH of 1.5; type: ADME; details: pH 1.5; procedure, shortened: as §1
CCRF-CEM = assay: In vitro cytotoxic concentration in CEM cells.; type: functional, Homo sapiens
[5] = system: Human immunodeficiency virus 2; assay: In vitro inhibition of HIV-2 replication in human T-lymphocytic cells (CEM).; type: functional, organism-based
Procedure, shortened: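 CEM cells at 4×10^5 cells/mL infected with HIV-1 or HIV-2 (strain ROD, stocks grown in MT-4 cells) at ~100 CCID50 per mL. Infected cells mixed 1:1 with compound dilutions. Giant cell formation recorded microscopically after 4-5 days; EC50 is the 50% effective concentration.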

C3H/3T3 [6] = assay: (§2) Effect of compound against Moloney murine sarcoma virus (MSV)-induced transformation of C3H/3T3 embryo murine fibroblasts; type: functional, cell-based, Mus musculus
Procedure, shortened: (§3)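 C3H/3T3 mouse embryo fibroblasts seeded at 20 000 cells/mL, incubated 24 h, infected with 80 focus-forming units of MSV for 120 min, then given fresh medium with compound dilutions. Transformation scored microscopically after 6 days; EC50 is the concentration giving 50% inhibition of transformation. MCC is the lowest concentration causing microscopically visible morphological alteration of the fibroblast cultures.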

[7] = Hydrolysis half life in phosphate buffer at the specified pH of 7.3; type: ADME; details: pH 7.3; procedure, shortened: as §1
C3H/3T3 [8] = assay: Minimal cytotoxic concentration required to cause morphological alteration of C3H/3T3 fibroblast culture cells; type: functional; details: Mus musculus; procedure, shortened: as §3
[9] = Partition coefficient (logP); type: physicochemical; details: octanol/water
Procedure, shortened: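 Compound dissolved in 1-octanol, shaken with an equal volume of water for 10 min and phases separated by centrifugation. Each phase analysed by RP-HPLC with UV detection at 260 nm. P calculated from the peak areas of the aqueous and organic phases.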

C3H/3T3 [10] = assay: as §2; type: functional, cell-based; details: Mus musculus; procedure, shortened: as §3
[11] = Selectivity by CC50 of CEM cells/EC50 of CEM cells against HIV-1; type: functional, CCRF-CEM
C3H/3T3 [12] = assay: Minimal cytotoxic concentration in C3H/3T3 cells.; type: functional; details: Mus musculus; procedure, shortened: as §3

SMILES | SI [1] | half-life [2] [min] | EC50 [3] [nM] | half-life [4] [min] | CC50 (CCRF-CEM) [µM] | EC50 [5] [nM] | EC50 (C3H/3T3 [6]; c3h/3t3) [µM] | half-life [7] [min] | EC50 ([3]; Human immunodeficiency virus 1) [nM] | MCC (C3H/3T3 [8]) [µM] | CC50 (CCRF-CEM; Homo sapiens, CCRF-CEM) [µM] | EC50 ([5]; Human immunodeficiency virus 2) [nM] | EC50 (C3H/3T3 [6]; Mus musculus, C3H/3T3) [µM] | logP ([9]; read-out: logP) | EC50 (C3H/3T3 [10]) [nM] | logP [9] | SI [11] | MCC (C3H/3T3 [12]) [µM]
COc1ccc2c(c1)COP(=O)(OC[C@@H]1C=C[C@H](n3cnc4c(N)ncnc43)O1)O2 (stereo in doubt; 10b) | 962 | 8.4 | 80 | 0.66 | 77 | 65 | 1.21 | 870 |  |  |  |  |  |  |  |  |  | 
Cc1cc(C)c2c(c1)COP(=O)(OCC1CCC(n3cnc4c(N)ncnc43)O1)O2 (centres undefined) | 383 | 618 |  | 43.8 |  |  |  | 3490 | 25 | > 50 | 10 | 25 | 1.14 | 1.35 |  |  |  | 
OCC1CCC(n2cnc3ncnc(O)c32)O1 (centres undefined) | 44 | 12 |  | 1.8 |  |  |  |  | 3500 | > 50 | 156 | 4000 | > 50 | -1.25 |  |  |  | 
OC[C@@H]1C=C[C@H](n2cnc3ncnc(O)c32)O1 | 20 | < 0.6 |  | < 0.6 |  |  |  |  | 4300 | > 50 | 87 | > 50000 | > 50 | -0.89 |  |  |  | 
Cc1cn([C@H]2C[C@H](N=[N+]=[N-])[C@@H](CO)O2)c(=O)[nH]c1=O [ZIDOVUDINE] |  |  |  |  |  |  |  |  |  |  | > 100 | 6 | > 100 | 0.025 |  |  |  | 
COc1ccc2c(c1)COP(=O)(OCC1CCC(n3cnc4c(N)ncnc43)O1)O2 (centres undefined) | 1851 | 732 |  | 48 |  |  |  | 1400 | 47 | > 50 | 87 | 160 |  | 0.64 | 3900 |  |  | 
Cc1cccc2c1OP(=O)(OCC1CCC(n3cnc4c(O)ncnc43)O1)OC2 (centres undefined) | 53 | 180 |  | 12 |  |  |  | 2670 | 1100 | > 50 | 58 | 700 | > 50 | 0.14 |  |  |  | 
Cc1cccc2c1OP(=O)(OCC1CCC(n3cnc4c(N)ncnc43)O1)OC2 (centres undefined) | 585 | 834 |  | 31.8 |  |  |  | 2660 | 47 | > 50 | 28 | 30 |  | 0.88 | 1180 |  |  | 
COc1ccc2c(c1)COP(=O)(OC[C@@H]1C=C[C@H](n3cnc4c(N)ncnc43)O1)O2 (stereo in doubt; 10b (f)) | 932 |  | 43 |  | 40 | 50 | 2.83 |  |  |  |  |  |  |  |  | 0.48 |  | 
Nc1ncnc2c1ncn2[C@H]1C=C[C@@H](CO)O1 | 3 | 0.6 |  | < 0.6 |  |  |  |  | 30000 | > 50 | 96 | 50000 | 35 | -0.49 |  |  |  | 
Cc1cc(C)c2c(c1)COP(=O)(OC[C@@H]1C=C[C@H](n3cnc4c(N)ncnc43)O1)O2 (some centres undefined) | 494 | 8.4 |  | 0.6 |  |  |  | 2680 | 50 | > 50 | 25 | 55 | 1.14 | 0.95 |  |  |  | 
COc1ccc2c(c1)COP(=O)(OC[C@@H]1C=C[C@H](n3cnc4c(N)ncnc43)O1)O2 (stereo in doubt; 10b (s)) | 125 |  | 500 |  |  | 330 | 12.8 |  |  | > 50 | 62 |  |  | 0.41 |  |  |  | 
Nc1ncnc2c1ncn2C1CCC(COP2(=O)OCc3ccccc3O2)O1 (centres undefined) | 3096 | 774 |  | 36 |  |  |  | 1020 | 30 | > 50 | 93 | 130 |  |  | 2860 | 0.59 |  | 
Nc1ncnc2c1ncn2[C@H]1CC[C@@H](CO)O1 |  |  |  |  |  |  |  |  | 4300 |  | > 250 | 4500 | 40 | -0.28 |  |  | >57 | > 50
Cc1cccc2c1OP(=O)(OC[C@@H]1C=C[C@H](n3cnc4c(N)ncnc43)O1)OC2 (some centres undefined) | 746 | 9 |  | 0.588 |  |  |  | 1940 | 65 | > 50 | 49 | 190 | 1.24 | 0.63 |  |  |  | 
Nc1ncnc2c1ncn2[C@H]1C=C[C@@H](COP2(=O)OCc3ccccc3O2)O1 (some centres undefined) | 1329 | 8.4 |  | 0.6 |  |  |  | 618 | 65 | > 50 | 86 | 350 | 0.3 | 0.36 |  |  |  | 
Cc1cn([C@H]2C=C[C@@H](CO)O2)c(=O)[nH]c1=O [STAVUDINE] |  |  |  |  |  |  |  |  | 180 |  | 56 | 260 | 15 |  |  |  | 311 | 
